Results published in ChEMBL document CHEMBL2093137, “WHO-TDR NTD Screening”.
In brackets after ≈: the same amount, converted by molar mass.

Assays:
[1] = WHO-TDR: Cytotoxicity; format: toxicity, cell-based; conditions: human, MRC5 cells
Plasmodium falciparum K1 = assay: WHO-TDR: Malaria; format: functional, organism-based, Homo sapiens; conditions: Erythrocyte
Summary of the method: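 Previously published standard procedures, including a reference drug as positive control, were used to screen whole Plasmodium falciparum K1 parasites inside human red blood cells. IC50 is the measure of antiplasmodial potency. The compounds were a 10,000-member diverse Life Chemicals library.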

Trypanosoma cruzi = assay: WHO-TDR: Chagas disease; format: functional, organism-based, Homo sapiens; conditions: MRC5
Summary of the method: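 Following previously published standard procedures, with a reference drug as positive control, a whole-organism assay was run on Trypanosoma cruzi Tulahuen CL2 beta-galactosidase strain amastigotes inside MRC-5SV2 human lung fibroblast host cells. The 10,000 compounds tested formed a diverse Life Chemicals library filtered for drug-likeness and reactive groups. Results are expressed as IC50 for antiparasitic potency.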

[2] = system: Trypanosoma brucei brucei; assay: WHO-TDR: Human African Trypanosomiasis (HAT); format: functional, organism-based; conditions: Squib-427
Summary of the method: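 In this whole-organism screen, the target was the bloodstream form of Trypanosoma brucei, strain Squib 427. A diverse set of 10,000 compounds from Life Chemicals, previously filtered for drug-likeness and reactive groups, was assayed by standard published procedures using reference drugs as positive controls. Each value is an IC50 for antiparasitic potency.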

Leishmania infantum = assay: WHO-TDR: Leishmaniasis; format: functional, organism-based, Mus musculus; conditions: Macrophage
Summary of the method: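 Intracellular amastigotes of Leishmania infantum MHOM/MA(BE)/67, hosted in murine peritoneal macrophages, were exposed to compounds from a 10,000-member diverse library supplied by Life Chemicals. The library had been filtered for drug-likeness and reactive groups. The reported IC50 expresses antiparasitic potency.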

Schistosoma mansoni = assay: WHO-TDR: Schistosomiasis; format: functional; set-up: concentration or dose not given beside the values
Summary of the method: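 Activity appears as percent inhibition and as IC50. The underlying screen tested a diverse library of 10,000 compounds, supplied by Life Chemicals, on whole larval and/or adult worms of the Puerto Rican strain of Schistosoma mansoni.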

Onchocerca lienalis = assay: WHO-TDR: Onchocerciasis; format: functional; set-up: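 at 12.5 µM on microfilariae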
Summary of the method: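 Following previously published standard procedures, with reference drugs as positive controls, a diverse Life Chemicals library was tested on whole Onchocerca ochengi or Onchocerca lienalis microfilariae. The library held 10,000 compounds filtered for drug-likeness and reactive groups. Activity is recorded both as percent inhibition and as IC50.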

Brugia malayi = assay: WHO-TDR: Lymphatic Filariasis; format: functional; set-up: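 tested at 10 µM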
Summary of the method: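 Following previously published standard procedures, compounds were tested on whole Brugia malayi microfilariae, with reference drugs as positive controls. They came from a diverse Life Chemicals collection of 10,000 compounds filtered for drug-likeness and reactive groups. Results appear as percent inhibition and as IC50.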

SMILES | IC50 (Plasmodium falciparum K1) | IC50 [2] | IC50 (Leishmania infantum) | IC50 [1] | IC50 (Trypanosoma cruzi) | % Inhibition (Schistosoma mansoni) | % Inhibition (Onchocerca lienalis) | % Inhibition (Brugia malayi)
CN(Cc1ccco1)S(=O)(=O)c1ccc(C(=O)Nc2nnc(-c3cccs3)o2)cc1 | 6.65 µg/mL (≈ 15 µM) | 4.22 µg/mL (≈ 9.49 µM) | > 13.3 µg/mL | 2.5 µg/mL (≈ 5.62 µM) | 0.456 µg/mL (≈ 1.03 µM) | 0% | 0% | 0%
CCN(CC)CCSc1ccc(-c2ccc(Cl)cc2)nn1 | 0.368 µg/mL (≈ 1.14 µM) | > 9.66 µg/mL | > 9.66 µg/mL | > 9.66 µg/mL | > 9.66 µg/mL | 0% | 0% | 0%
Fc1ccc(Nc2nc(N3CCCC3)nc(N3CCCC3)n2)cc1 | > 10.9 µg/mL | 0.442 µg/mL (≈ 1.35 µM) | > 10.9 µg/mL | > 10.9 µg/mL | 3.85 µg/mL (≈ 11.7 µM) | 0% | 9.215% | 0%
COc1ccc(SCC(=O)Nc2nc(-c3ccccn3)cs2)cc1 | > 10.7 µg/mL | 0.347 µg/mL (≈ 0.971 µM) | > 10.7 µg/mL | > 10.7 µg/mL | 0.356 µg/mL (≈ 0.996 µM) | 0% | 86.55% | 0%
COc1ccc(OC)c(-c2csc(NC(=O)Cc3ccc(SC)cc3)n2)c1 | 3.55 µg/mL (≈ 8.87 µM) | 3.52 µg/mL (≈ 8.79 µM) | > 12 µg/mL | > 12 µg/mL | 0.663 µg/mL (≈ 1.66 µM) | 0% | 11.35% | 0%
COc1ccc(-c2nc(NC(=O)Cc3ccc(SC)cc3)sc2C)cc1 | 0.271 µg/mL (≈ 0.705 µM) | 3.73 µg/mL (≈ 9.71 µM) | 3.73 µg/mL (≈ 9.71 µM) | 1.29 µg/mL (≈ 3.37 µM) | 1.95 µg/mL (≈ 5.07 µM) | 0% | 45.5% | 0%
CS(=O)(=O)c1ccc(CC(=O)Nc2nc(-c3ccc(Cl)s3)cs2)cc1 | > 12.4 µg/mL | > 12.4 µg/mL | 4.01 µg/mL (≈ 9.71 µM) | 1.53 µg/mL (≈ 3.7 µM) | 0.575 µg/mL (≈ 1.39 µM) | 0% | 11.35% | 0%
C=CCn1/c(=N\C(=O)Cc2ccc(S(C)(=O)=O)cc2)sc2c(OC)ccc(OC)c21 | 11.2 µg/mL (≈ 25.1 µM) | 0.462 µg/mL (≈ 1.03 µM) | 4.34 µg/mL (≈ 9.71 µM) | 13.2 µg/mL (≈ 29.6 µM) | 4.07 µg/mL (≈ 9.11 µM) | 0% | 13.3% | 0%
CC(C)Sc1ccc(C(=O)Nc2nc(-c3ccccn3)cs2)cc1 | 0.138 µg/mL (≈ 0.388 µM) | 0.341 µg/mL (≈ 0.959 µM) | > 10.7 µg/mL | 3.11 µg/mL (≈ 8.75 µM) | 0.368 µg/mL (≈ 1.04 µM) | 0% | 86.7% | 0%
CCN(C1CCCCC1)S(=O)(=O)c1ccc(C(=O)Nc2nnc(-c3ccco3)o2)cc1 | > 13.3 µg/mL | 4.32 µg/mL (≈ 9.71 µM) | 4.32 µg/mL (≈ 9.71 µM) | 6.19 µg/mL (≈ 13.9 µM) | 0.442 µg/mL (≈ 0.994 µM) | 0% | 20% | 0%
CCN(C1CCCCC1)S(=O)(=O)c1ccc(C(=O)Nc2nnc(-c3ccc(F)cc3)o2)cc1 | > 14.2 µg/mL | 0.966 µg/mL (≈ 2.04 µM) | 4.59 µg/mL (≈ 9.71 µM) | 0.577 µg/mL (≈ 1.22 µM) | 0.459 µg/mL (≈ 0.971 µM) | 0% | 46.7% | 0%

More lines, main results first:

IC50 (Plasmodium falciparum K1) | IC50 [2] | IC50 (Leishmania infantum) | SMILES | IC50 [1] | IC50 (Trypanosoma cruzi) | % Inhibition (Schistosoma mansoni) | % Inhibition (Onchocerca lienalis) | % Inhibition (Brugia malayi)
> 14.2 µg/mL | 2.96 µg/mL (≈ 6.25 µM) | > 14.2 µg/mL | CN(Cc1ccco1)S(=O)(=O)c1ccc(C(=O)Nc2nnc(-c3ccccc3Cl)o2)cc1 | 0.807 µg/mL (≈ 1.71 µM) | 0.465 µg/mL (≈ 0.983 µM) | 0% | 0% | 0%
10.2 µg/mL (≈ 21.8 µM) | 4.55 µg/mL (≈ 9.71 µM) | 9.57 µg/mL (≈ 20.4 µM) | COc1ccccc1-c1nnc(NC(=O)c2ccc(S(=O)(=O)N(C)Cc3ccco3)cc2)o1 | 5.89 µg/mL (≈ 12.6 µM) | 0.511 µg/mL (≈ 1.09 µM) | 0% | 0% | 0%
> 12.7 µg/mL | 0.415 µg/mL (≈ 0.982 µM) | > 12.7 µg/mL | Cc1ccc(S(=O)(=O)N2CCCc3cc(NC(=O)Oc4ccccc4)ccc32)cc1 | 1.76 µg/mL (≈ 4.17 µM) | > 12.7 µg/mL | 0% | 0% | 0%
> 12 µg/mL | > 12 µg/mL | 0.387 µg/mL (≈ 0.971 µM) | CS(=O)(=O)N1CCCc2cc(NC(=O)c3cc4ccccc4oc3=O)ccc21 | > 12 µg/mL | > 12 µg/mL | 0% | 0% | 0%
> 11.2 µg/mL | 0.363 µg/mL (≈ 0.972 µM) | > 11.2 µg/mL | O=C(CCCSc1ccc(F)cc1)Nc1nc(-c2ccccn2)cs1 | 3.76 µg/mL (≈ 10.1 µM) | 0.335 µg/mL (≈ 0.897 µM) | 0% | 39.33% | 0%
> 14.6 µg/mL | > 14.6 µg/mL | > 14.6 µg/mL | CN(C)CCN(C(=O)CCCS(=O)(=O)c1ccccc1)c1nc2ccc(F)cc2s1 | > 14.6 µg/mL | 0.759 µg/mL (≈ 1.69 µM) | 0% | 12.34% | 33.33%
9.42 µg/mL (≈ 21.8 µM) | 4.2 µg/mL (≈ 9.71 µM) | > 13 µg/mL | Cc1ccc(C)c(-c2csc(NC(=O)CCCS(=O)(=O)c3ccc(F)cc3)n2)c1 | 0.999 µg/mL (≈ 2.31 µM) | 0.588 µg/mL (≈ 1.36 µM) | 0% | 12.34% | 0%
6 µg/mL (≈ 13.4 µM) | 4.36 µg/mL (≈ 9.71 µM) | > 13.5 µg/mL | O=C(CCCS(=O)(=O)c1ccc(F)cc1)Nc1nc2c(s1)CSc1ccccc1-2 | > 13.5 µg/mL | 5.29 µg/mL (≈ 11.8 µM) | 100% | 66.33% | 0%
7.42 µg/mL (≈ 17.6 µM) | 4.29 µg/mL (≈ 10.2 µM) | 4.08 µg/mL (≈ 9.71 µM) | CS(=O)(=O)c1ccc(CC(=O)Nc2nc3c(s2)-c2cccc4cccc-3c24)cc1 | 0.688 µg/mL (≈ 1.64 µM) | 0.317 µg/mL (≈ 0.754 µM) | 0% | 11.35% | 0%
12.4 µg/mL (≈ 30 µM) | 4.01 µg/mL (≈ 9.71 µM) | > 12.4 µg/mL | CCS(=O)(=O)c1ccc(CC(=O)Nc2nc3c(s2)CCc2ccccc2-3)cc1 | 0.908 µg/mL (≈ 2.2 µM) | 0.436 µg/mL (≈ 1.06 µM) | 0% | 0% | 0%
> 12.6 µg/mL | > 12.6 µg/mL | 0.407 µg/mL (≈ 0.97 µM) | CC(C)S(=O)(=O)c1ccc(C(=O)Nc2ccccc2-c2nc3ccccc3[nH]2)cc1 | > 12.6 µg/mL | > 12.6 µg/mL | 0% | 13.3% | 0%
> 14.1 µg/mL | 11.7 µg/mL (≈ 24.8 µM) | 4.57 µg/mL (≈ 9.71 µM) | CCN(C1CCCCC1)S(=O)(=O)c1ccc(C(=O)Nc2nc(-c3ccccn3)cs2)cc1 | 5.19 µg/mL (≈ 11 µM) | 0.459 µg/mL (≈ 0.975 µM) | 0% | 80% | 0%
> 13.6 µg/mL | 0.528 µg/mL (≈ 1.16 µM) | > 13.6 µg/mL | CCN(C1CCCCC1)S(=O)(=O)c1ccc(C(=O)Nc2nnc(-c3ccccc3)o2)cc1 | 1.61 µg/mL (≈ 3.54 µM) | 0.431 µg/mL (≈ 0.948 µM) | 0% | 53.3% | 0%
9.05 µg/mL (≈ 20.7 µM) | 4.15 µg/mL (≈ 9.49 µM) | > 13.1 µg/mL | O=C(CCCSc1ccccc1)N(Cc1ccncc1)c1nc2c(F)cccc2s1 | > 13.1 µg/mL | 0.816 µg/mL (≈ 1.86 µM) | 0% | 0% | 0%
